{"source": "ChEMBL document CHEMBL1817611", "about": "“Synthesis, antitubercular activity, and SAR study of N-substituted-phenylamino-5-methyl-1H-1,2,3-triazole-4-carbohydrazides” (2011)", "data": [{"test_system": "Mycobacterium tuberculosis", "assay": "Antitubercular activity against Mycobacterium tuberculosis H37Rv ATCC 27294 by microplate alamar blue assay", "type": "functional", "how_it_was_run": "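Resazurin-based (Alamar Blue) colorimetric redox indicator used to assess growth of M. tuberculosis H37Rv. MIC (µg/mL) is taken as the lowest drug concentration that prevents a colour change from blue (no growth) to pink (growth).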", "units": {"MIC": "µg/mL"}, "values": [{"smiles": "Cc1c(C(=O)N/N=C/c2ccccc2)nnn1Nc1ccc(Br)cc1", "MIC": "> 100"}, {"smiles": "Cc1c(C(=O)N/N=C/c2ccccc2)nnn1Nc1ccc(F)cc1", "MIC": "> 100"}, {"smiles": "Cc1c(C(=O)N/N=C/c2ccc(Br)s2)nnn1Nc1ccc(Br)cc1", "MIC": "> 100"}, {"smiles": "Cc1c(C(=O)N/N=C/c2ccc(Br)s2)nnn1Nc1ccc(F)cc1", "MIC": "> 100"}, {"smiles": "Cc1c(C(=O)N/N=C/c2ccco2)nnn1Nc1ccc(Br)cc1", "MIC": 25.5}, {"smiles": "Cc1c(C(=O)N/N=C/c2ccco2)nnn1Nc1ccc(F)cc1", "MIC": 12.5}, {"smiles": "Cc1c(C(=O)N/N=C/c2ccc([N+](=O)[O-])o2)nnn1Nc1ccc(Br)cc1", "MIC": 6.25}, {"smiles": "Cc1c(C(=O)N/N=C/c2ccc([N+](=O)[O-])o2)nnn1Nc1ccc(F)cc1", "MIC": 5}, {"smiles": "Cc1c(C(=O)N/N=C/c2ccc([N+](=O)[O-])o2)nnn1Nc1ccccc1", "MIC": 2.5}, {"smiles": "Cc1c(C(=O)N/N=C/c2ccc(Br)s2)nnn1Nc1ccccc1", "MIC": 12.5}, {"smiles": "Cc1c(C(=O)N/N=C/c2ccc([N+](=O)[O-])o2)nnn1Nc1ccc(Cl)cc1", "MIC": 5}, {"smiles": "Cc1c(C(=O)N/N=C/c2ccccc2)nnn1Nc1ccc(Cl)cc1", "MIC": "> 100"}, {"smiles": "Cc1c(C(=O)N/N=C/c2ccccc2)nnn1Nc1ccccc1", "MIC": "> 100"}, {"smiles": "Cc1c(C(=O)N/N=C/c2ccc(Br)s2)nnn1Nc1ccc(Cl)cc1", "MIC": "> 100"}, {"smiles": "Cc1c(C(=O)N/N=C/c2ccco2)nnn1Nc1ccc(Cl)cc1", "MIC": 12.5}, {"smiles": "Cc1c(C(=O)N/N=C/c2ccco2)nnn1Nc1ccccc1", "MIC": 5}, {"smiles": "CC[C@@H](CO)NCCN[C@@H](CC)CO", "note": "[ETHAMBUTOL]", "MIC": 2}, {"smiles": "CC(C)CCOc1ccc(NC(=S)Nc2ccc(OCCC(C)C)cc2)cc1", "note": "[TIOCARLIDE]", "MIC": 2.5}]}]}
